Experiments:
[1] = Drug metabolism in human HuH7 cells assessed as nucleoside diphosphate kinase-mediated ((2R,3R,4R,5R)-5-(4-amino-2-oxopyrimidin-1(2H)-yl)-4-fluoro-3-hydroxy-4-methyltetrahydrofuran-2-yl)methyl tetrahydrogen triphosphate metabolite formation at 50 uM after 48 hrs by LC/MS/MS analysis; format: ADME, cell-based
How it was run: (§1)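 Huh-7 cells plated at 0.35 million/mL in DMEM with 10% FBS (about 1 million per well at dosing) and grown 18 h. At each time point cells were washed with cold saline and lysed in methanol with internal standard. Semiquantified by LC/MS/MS MRM as Δ mean peak-area ratio relative to t0.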

[2] = Half life in human liver S9 fraction at 10 uM by LC/MS/MS analysis; format: ADME
How it was run: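 Compound at 10 μM working solution (1% DMSO, 5% MeOH in 100 mM Tris) incubated at 37 °C with human liver S9 at 1 mg protein/mL final. Reactions stopped with cold acetonitrile containing tolbutamide internal standard at 0, 5, 10, 20, 30 and 60 min. Parent measured by LC/MS/MS (MRM) as analyte/IS peak area ratio, given as percent remaining versus 0 min; half-life fitted.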

UMP-CMP kinase = molecular target: T1, UMP-CMP kinase (Homo sapiens, UniProt P30085); experiment: Drug metabolism in human HuH7 cells assessed as UMP-CMP kinase-mediated ((2R,3R,4R,5R)-5-(4-amino-2-oxopyrimidin-1(2H)-yl)-4-fluoro-3-hydroxy-4-methyltetrahydrofuran-2-yl)methyl dihydrogen phosphate metabolite formation at 50 uM after 48 hrs by LC/MS/MS analysis; format: ADME, cell-based; how it was run: as §1
T1 sequence (P30085 whole entry): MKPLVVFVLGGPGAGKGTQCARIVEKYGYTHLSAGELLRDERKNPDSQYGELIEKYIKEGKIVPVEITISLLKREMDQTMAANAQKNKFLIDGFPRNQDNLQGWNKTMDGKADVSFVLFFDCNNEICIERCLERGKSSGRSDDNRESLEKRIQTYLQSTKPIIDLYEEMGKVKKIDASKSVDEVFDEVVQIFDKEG

Huh-7 = experiment: Cytotoxicity against human HuH7 cells assessed as reduction in cell viability up to 100 uM after 72 hrs by Cell Titer-Fluor Cell assay; format: cell-based; details: huh-7, 72 h
How it was run: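 Huh7 cells carrying HCV genotype 1b replicon, 8000 per well, in duplicate 3-fold dilution series with 0.5% DMSO final; 72 h at 37 °C, 5% CO2. Viability read by Cell Titer-Fluor fluorescence after 5 min; replicon inhibition read by Bright-Glo luciferase luminescence in the same wells. EC50 and CC50 come from curve fitting.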

Liver carboxylesterase 1 = molecular target: T2, Liver carboxylesterase 1 (Homo sapiens, UniProt P23141); experiment: Drug metabolism in human HuH7 cells assessed as carboxylesterase 1-mediated (S)-2-((R)-(((2R,3R,4R,5R)-5-(4-butyramido-2-oxopyrimidin-1(2H)-yl)-4-fluoro-3-hydroxy-4-methyltetrahydrofuran-2-yl)methoxy)(hydroxy)phosphorylamino)propanoic acid metabolite formation at 50 uM after 24 hrs by LC/MS/MS analysis; format: ADME, cell-based; how it was run: as §1
T2 sequence (P23141 whole entry): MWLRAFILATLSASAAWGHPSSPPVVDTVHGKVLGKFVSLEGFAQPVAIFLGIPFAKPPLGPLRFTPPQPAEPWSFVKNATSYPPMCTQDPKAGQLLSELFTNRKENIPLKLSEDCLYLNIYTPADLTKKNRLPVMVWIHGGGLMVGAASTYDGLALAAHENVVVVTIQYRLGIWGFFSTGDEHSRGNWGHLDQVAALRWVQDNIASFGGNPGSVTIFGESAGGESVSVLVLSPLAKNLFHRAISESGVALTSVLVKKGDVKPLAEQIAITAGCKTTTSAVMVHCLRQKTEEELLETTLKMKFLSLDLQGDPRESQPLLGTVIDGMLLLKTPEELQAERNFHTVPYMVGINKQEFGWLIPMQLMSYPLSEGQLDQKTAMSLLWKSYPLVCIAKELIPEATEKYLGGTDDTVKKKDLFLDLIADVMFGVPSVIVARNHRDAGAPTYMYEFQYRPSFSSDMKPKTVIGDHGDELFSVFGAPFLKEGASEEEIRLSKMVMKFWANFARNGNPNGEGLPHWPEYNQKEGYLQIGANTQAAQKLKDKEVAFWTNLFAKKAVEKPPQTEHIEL

Canis familiaris = experiment: Toxicity in Beagle dog at 150 mg/kg, administered via oral gavage measured up to 24 hrs post dose; format: organism-based, Canis lupus familiaris; details: in vivo
How it was run: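 Six Beagle dogs (three male, three female) given one oral gavage dose of 150 mg/kg in 20% w/v hydroxypropyl-β-cyclodextrin in water. Animals watched for clinical symptoms and adverse events while plasma was sampled over 24 h.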

[3] = Tmax in Beagle dog at 150 mg/kg, administered via oral gavage measured up to 24 hrs post dose by LC/MS/MS analysis; format: ADME, organism-based, Canis lupus familiaris; details: in vivo
How it was run: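 Beagle dogs, 3 per sex, given a single oral gavage dose of 150 mg/kg in 20% w/v hydroxypropyl-β-cyclodextrin in water, 2.5 mL/kg. K2EDTA blood taken by venipuncture at 0.5, 0.75, 1, 2, 4, 6, 8, 12 and 24 h. Plasma extracted with ice-cold acetonitrile, then LC/MS/MS in positive MRM mode with zolpidem as internal standard. Noncompartmental analysis; mean ± SD.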

Mus musculus [4] = experiment: Subacute toxicity in ICR mouse assessed as weight change in kidney at 100 to 1000 mg/kg, administered once a day via oral gavage for 14 days; format: organism-based; details: in vivo, 336 h
How it was run: (§2)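 ICR mice, 22−25 g, 5 per sex per group, gavaged daily for 14 days at 100, 500 or 1000 mg/kg in 30% PEG400/30% Tween 20/20% corn oil/20% water, with a vehicle control group. Observed daily for body weight change, skin and fur, inflammation and necrosis. Animals anesthetized on day 15; organ weights (liver, kidney) taken. Serum SGOT/SGPT compared with controls.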

Mus musculus [5] = experiment: Subacute toxicity in ICR mouse assessed as alteration in basic levels of SGPT at 100 to 1000 mg/kg, administered once a day via oral gavage for 14 days; format: organism-based; details: in vivo, 336 h; how it was run: as §2
Mus musculus [6] = experiment: Subacute toxicity in ICR mouse assessed as effect on hepatic perilobular vein at 100 to 1000 mg/kg, administered once a day via oral gavage for 14 days by hematoxylin/eosin-staining based microscopic analysis; format: organism-based; details: in vivo, 336 h
How it was run: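 Same 14-day daily oral gavage design as the subacute study (ICR mice, 5 per sex per group, 100/500/1000 mg/kg or vehicle). Liver and kidney taken after anesthesia on day 15, processed routinely, cut as 5 μm paraffin sections, stained with hematoxylin and eosin and examined microscopically.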

[7] = Drug metabolism in human HuH7 cells assessed as ((2R,3R,4R,5R)-4-fluoro-3-hydroxy-5-(4-hydroxy-2-oxo-3,4-dihydropyrimidin-1(2H)-yl)-4-methyltetrahydrofuran-2-yl)methyl tetrahydrogen triphosphate metabolite formation at 50 uM after 48 hrs by LC/MS/MS analysis; format: ADME, cell-based; details: huh-7, 48 h; how it was run: as §1
Mus musculus [8] = experiment: Subacute toxicity in ICR mouse assessed as alteration in basic levels of SGOT at 100 to 1000 mg/kg, administered once a day via oral gavage for 14 days; format: organism-based; details: in vivo, 336 h; how it was run: as §2
Mus musculus [9] = experiment: Acute toxicity in ICR mouse assessed as mortality at 150 to 1800 mg/kg, administered via oral gavage measured once a day over 14 days; format: organism-based; details: in vivo, 336 h
How it was run: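 ICR mice, 22−25 g, 5 per sex per group. Single oral gavage at 150, 500, 1200 or 1800 mg/kg in vehicle of 30% PEG400/30% Tween 20/20% corn oil/20% water, with a vehicle control. Mortality, morbidity, clinical signs and body weight change recorded once daily for 14 days.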

CCCC(=O)Nc1ccn([C@@H]2O[C@H](CO[P@@](=O)(N[C@@H](C)C(=O)OC(C)C)Oc3ccccc3)[C@@H](O)[C@@]2(C)F)c(=O)n1
Drug metabolism [1]: Metabolite_Detected
half-life at 10 µM [2]: 9.6 min
Drug metabolism (UMP-CMP kinase): Metabolite_Detected
Activity (Huh-7): Non-Toxic
Drug metabolism (Liver carboxylesterase 1): Metabolite_Detected
Activity (Canis familiaris): Non-Toxic
Tmax [3]: 54 min
Activity (Mus musculus [4]): Non-Toxic
Activity (Mus musculus [5]): Non-Toxic
Activity (Mus musculus [6]): Non-Toxic
Drug metabolism [7]: Metabolite_Notdetected
Activity (Mus musculus [8]): Non-Toxic
Activity (Mus musculus [9]): Non-Toxic

— ChEMBL document CHEMBL4011639, “Discovery of Novel Nucleotide Prodrugs with Improved Potency Against HCV Variants Carrying NS5B S282T Mutation” (J Med Chem, 2017)
